For one assay, the target named is D(2) dopamine receptor (Rattus norvegicus, UniProt P61169). The assay can be described thus: Displacement of [3H]spiperone from D2 receptor in rat striatum by liquid scintillation counting analysis. The procedure, abridged: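 Rat striatal membranes with [3H]-spiperone. Compounds were tested in triplicate at 7–8 concentrations (10⁻¹¹–10⁻⁴). Ki values were calculated.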
(In a radioligand displacement assay an active substance lowers the binding of a labelled ligand.)

The target in assay [1] is T1, 5-hydroxytryptamine receptor 1A (Homo sapiens) (UniProt P08908).
T1 sequence (whole entry): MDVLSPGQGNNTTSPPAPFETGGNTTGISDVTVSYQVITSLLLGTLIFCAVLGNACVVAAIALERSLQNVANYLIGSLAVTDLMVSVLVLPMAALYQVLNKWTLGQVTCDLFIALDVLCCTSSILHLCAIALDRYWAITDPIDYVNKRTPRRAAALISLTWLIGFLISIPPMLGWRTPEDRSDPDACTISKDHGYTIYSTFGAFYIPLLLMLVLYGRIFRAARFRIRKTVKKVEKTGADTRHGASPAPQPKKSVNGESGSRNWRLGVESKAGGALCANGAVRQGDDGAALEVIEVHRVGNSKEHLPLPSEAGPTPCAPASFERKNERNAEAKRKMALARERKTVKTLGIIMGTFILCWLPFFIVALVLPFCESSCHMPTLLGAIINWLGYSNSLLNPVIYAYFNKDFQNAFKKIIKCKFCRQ
The assay can be described thus: Displacement of [3H]-8-OH-DPAT from human cloned 5HT1A receptor expressed in HEK293 cells at 1 uM by scintillation counting analysis. It counts as cell-based. The procedure, abridged:
(§1)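 Extended binding screen run by a contract lab. Receptors were cloned human: 5-HT1A, 5-HT2A, 5-HT2C and H1 in HEK-293 cells; D1, α1, α2C and M3 in CHO cells; 5-HT6/7 and D2/3/4 in CHO cells. Radioligand displacement was done at a single 1.0E-06 concentration in duplicate. Results are mean % inhibition of control specific binding.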

Assay [2] addresses T2, Alpha-2C adrenergic receptor (Homo sapiens) (UniProt P18825).
T2 sequence (whole entry): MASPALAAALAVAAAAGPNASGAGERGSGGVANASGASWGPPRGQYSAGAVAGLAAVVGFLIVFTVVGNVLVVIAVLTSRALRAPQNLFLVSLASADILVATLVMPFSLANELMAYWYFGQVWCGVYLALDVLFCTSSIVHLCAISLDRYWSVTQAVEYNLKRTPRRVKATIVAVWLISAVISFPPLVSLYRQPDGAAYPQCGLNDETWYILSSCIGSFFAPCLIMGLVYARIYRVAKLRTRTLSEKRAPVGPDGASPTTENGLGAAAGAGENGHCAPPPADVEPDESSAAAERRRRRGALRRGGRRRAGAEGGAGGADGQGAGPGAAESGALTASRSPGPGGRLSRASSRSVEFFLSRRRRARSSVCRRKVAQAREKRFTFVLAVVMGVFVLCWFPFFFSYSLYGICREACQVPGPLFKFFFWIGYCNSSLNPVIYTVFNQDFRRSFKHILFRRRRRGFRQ
Description: Displacement of [3H]RX821002 from human alpha2C adrenergic receptor expressed in CHO cells at 1 uM by scintillation counting analysis. The class given is cell-based. In a few lines:
as §1

Assay [3] addresses D(2) dopamine receptor (Homo sapiens) (UniProt P14416). The assay can be described thus: Agonist activity at human recombinant D2 receptor expressed in HEK293 cells at 1 uM. It counts as cell-based. The procedure, abridged: (§2)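 Functional assays run by a contract lab on CHO or HEK-293 cells stably expressing the human receptor. Read-out was intracellular cAMP, IP1 or Ca2+ release. A single test concentration of 1.0E-06 was used, in duplicate. Data are mean % of the control response.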

For assay [4] the target is unchanged. Description: Antagonist activity at human recombinant D2 receptor expressed in HEK293 cells assessed as inhibition of dopamine-induced response at 1 uM. The class given is cell-based. In a few lines: as §2
The target in assay [5] is D(3) dopamine receptor (Homo sapiens) (UniProt P35462). The assay can be described thus: Agonist activity at human recombinant D3 receptor expressed in CHO cells assessed as intracellular cAMP release at 1 uM by HTRF method. The class given is functional, cell-based. In a few lines:
as §2
A general note: Time-resolved FRET reads energy transfer from a long-lived donor to a nearby acceptor.

For assay [6] the target is unchanged. The assay can be described thus: Antagonist activity at human recombinant D3 receptor expressed in CHO cells assessed as inhibition of dopamine-induced intracellular cAMP release at 1 uM by HTRF method. The class given is functional, cell-based. In a few lines:
as §2

For assay [7], the target named is T3, D(4) dopamine receptor (Homo sapiens) (UniProt P21917).
T3 sequence (whole entry): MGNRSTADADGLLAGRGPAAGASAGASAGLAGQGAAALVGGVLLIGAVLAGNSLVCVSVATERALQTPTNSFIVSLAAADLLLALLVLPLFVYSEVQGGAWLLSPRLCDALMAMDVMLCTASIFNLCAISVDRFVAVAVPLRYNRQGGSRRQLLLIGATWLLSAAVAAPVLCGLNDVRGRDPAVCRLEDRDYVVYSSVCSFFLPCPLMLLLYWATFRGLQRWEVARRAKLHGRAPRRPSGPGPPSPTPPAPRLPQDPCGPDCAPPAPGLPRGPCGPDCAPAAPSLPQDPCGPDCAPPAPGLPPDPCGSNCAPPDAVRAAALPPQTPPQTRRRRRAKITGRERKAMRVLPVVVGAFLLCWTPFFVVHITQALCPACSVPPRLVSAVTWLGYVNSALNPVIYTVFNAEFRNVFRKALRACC
Description: Antagonist activity at human recombinant D4 receptor expressed in CHO cells assessed as inhibition of dopamine-induced intracellular cAMP release at 1 uM by HTRF method. It counts as functional, cell-based. The procedure, abridged:
as §2

Assay [8] concerns the target T1, 5-hydroxytryptamine receptor 1A (Homo sapiens). The assay can be described thus: Agonist activity at human recombinant 5HT1A receptor expressed in HEK293 cells at 1 uM. It counts as cell-based. The procedure, abridged: as §2
For assay [9], the target named is 5-hydroxytryptamine receptor 2A (Homo sapiens) (UniProt P28223). The assay can be described thus: Agonist activity at human recombinant 5HT2A receptor expressed in HEK293 cells assessed as intracellular IP1 release at 1 uM by HTRF assay. It counts as functional, cell-based. In a few lines: as §2
Assay [10] shares this target. The assay can be described thus: Antagonist activity at human recombinant 5HT2A receptor expressed in HEK293 cells assessed as inhibition of serotonin-induced intracellular IP1 release at 1 uM by HTRF assay. The class given is functional, cell-based. The procedure, abridged: as §2
For assay [11], the target named is 5-hydroxytryptamine receptor 7 (Homo sapiens) (UniProt P34969). Description: Agonist activity at human recombinant 5HT7 receptor expressed in CHO cells assessed as intracellular cAMP release at 1 uM by HTRF assay. The class given is functional, cell-based. The procedure, abridged: as §2
Assay [12] has the same target. Description: Antagonist activity at human recombinant 5HT7 receptor expressed in CHO cells assessed as inhibition of serotonin-induced intracellular cAMP release at 1 uM by HTRF assay. The class given is functional, cell-based. In a few lines: as §2
For assay [13], the target named is T4, Adrenergic receptor alpha-1 (Homo sapiens) (UniProt P35348+P25100+P35368). The assay can be described thus: Agonist activity at human recombinant alpha1 adrenoceptor expressed in CHO cells at 1 uM. It counts as cell-based. In a few lines:
as §2

Assay [14] deals with T4, Adrenergic receptor alpha-1 (Homo sapiens). Description: Antagonist activity at human recombinant alpha1 adrenoceptor expressed in CHO cells assessed as inhibition of agonist induced response at 1 uM. The class given is cell-based. The procedure, abridged: as §2
The target of assay [15] is T2, Alpha-2C adrenergic receptor (Homo sapiens). The assay can be described thus: Agonist activity at human recombinant alpha2C adrenoceptor expressed in CHO cells assessed as intracellular cAMP release at 1 uM by HTRF assay. The class given is functional, cell-based. The procedure, abridged: as §2
Assay [16] shares this target. Description: Antagonist activity at human recombinant alpha2C adrenoceptor expressed in CHO cells assessed as inhibition of epinephrine-induced intracellular cAMP release at 1 uM by HTRF assay. It counts as functional, cell-based. In a few lines: as §2
The target in assay [17] is Histamine H1 receptor (Homo sapiens) (UniProt P35367). Description: Agonist activity at human recombinant H1 receptor expressed in HEK-293 cells assessed as intracellular Ca2+ release at 1 uM by fluorimetry. The class given is functional, cell-based. The following applies: HEK293. The procedure, abridged: as §2

Broadly, the Ki is a measure of affinity in units of concentration, obtained from inhibition or displacement. High values mean weaker binding, low ones tighter binding. Broadly, the inhibition is the relative decrease from the control value, in per cent.

Sequence of D(3) dopamine receptor (Homo sapiens) (P35462 whole entry): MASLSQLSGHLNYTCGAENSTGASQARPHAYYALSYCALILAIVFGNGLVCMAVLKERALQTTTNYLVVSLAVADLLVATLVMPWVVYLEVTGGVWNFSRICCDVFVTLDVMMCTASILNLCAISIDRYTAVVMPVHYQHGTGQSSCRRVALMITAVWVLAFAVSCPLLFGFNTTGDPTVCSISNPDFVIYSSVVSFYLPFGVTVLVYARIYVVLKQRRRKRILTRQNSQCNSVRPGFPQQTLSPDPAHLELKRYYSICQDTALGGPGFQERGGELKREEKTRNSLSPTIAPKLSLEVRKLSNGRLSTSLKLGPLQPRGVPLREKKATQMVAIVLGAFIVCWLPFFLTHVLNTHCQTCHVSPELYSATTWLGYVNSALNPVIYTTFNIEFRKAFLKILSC
Sequence of 5-hydroxytryptamine receptor 7 (Homo sapiens) (P34969 whole entry): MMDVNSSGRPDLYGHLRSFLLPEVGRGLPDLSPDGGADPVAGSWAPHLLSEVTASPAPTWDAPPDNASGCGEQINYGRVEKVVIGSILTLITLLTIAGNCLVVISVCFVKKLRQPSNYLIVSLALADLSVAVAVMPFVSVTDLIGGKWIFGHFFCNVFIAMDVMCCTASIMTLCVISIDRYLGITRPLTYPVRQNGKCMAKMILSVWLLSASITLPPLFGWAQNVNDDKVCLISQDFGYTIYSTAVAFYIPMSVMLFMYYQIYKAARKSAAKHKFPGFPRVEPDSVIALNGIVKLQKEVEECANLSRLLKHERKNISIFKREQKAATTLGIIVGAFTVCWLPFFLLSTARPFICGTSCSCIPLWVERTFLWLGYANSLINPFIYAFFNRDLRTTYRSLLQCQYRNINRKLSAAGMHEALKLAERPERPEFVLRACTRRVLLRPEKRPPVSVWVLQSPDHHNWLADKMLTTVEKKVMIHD
Sequence of 5-hydroxytryptamine receptor 2A (Homo sapiens) (P28223 whole entry): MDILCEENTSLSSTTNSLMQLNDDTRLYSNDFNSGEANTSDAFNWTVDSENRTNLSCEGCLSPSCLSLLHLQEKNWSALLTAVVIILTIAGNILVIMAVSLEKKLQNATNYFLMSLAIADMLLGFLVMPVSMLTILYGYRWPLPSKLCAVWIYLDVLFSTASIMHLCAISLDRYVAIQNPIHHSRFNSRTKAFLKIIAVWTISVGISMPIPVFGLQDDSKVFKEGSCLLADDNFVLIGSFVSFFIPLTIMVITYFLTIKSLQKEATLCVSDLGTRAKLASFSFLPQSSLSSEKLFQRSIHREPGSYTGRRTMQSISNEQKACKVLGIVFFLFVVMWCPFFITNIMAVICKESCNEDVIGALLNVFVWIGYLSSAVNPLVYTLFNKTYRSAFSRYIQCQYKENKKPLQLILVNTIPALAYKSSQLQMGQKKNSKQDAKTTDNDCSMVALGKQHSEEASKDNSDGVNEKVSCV
Sequence of D(2) dopamine receptor (P61169 whole entry): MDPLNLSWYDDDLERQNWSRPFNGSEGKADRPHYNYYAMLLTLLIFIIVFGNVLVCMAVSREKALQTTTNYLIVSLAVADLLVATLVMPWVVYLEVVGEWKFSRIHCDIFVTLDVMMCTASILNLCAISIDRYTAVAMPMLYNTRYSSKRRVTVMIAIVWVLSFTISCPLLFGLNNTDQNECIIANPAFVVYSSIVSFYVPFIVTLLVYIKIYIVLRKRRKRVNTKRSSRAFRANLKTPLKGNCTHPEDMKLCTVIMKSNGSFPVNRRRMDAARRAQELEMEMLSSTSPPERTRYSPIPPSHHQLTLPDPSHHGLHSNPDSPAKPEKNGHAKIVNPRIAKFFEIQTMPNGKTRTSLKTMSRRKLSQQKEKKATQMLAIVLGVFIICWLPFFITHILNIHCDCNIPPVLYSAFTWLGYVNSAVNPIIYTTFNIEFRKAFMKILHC
Sequence of D(2) dopamine receptor (Homo sapiens) (P14416 whole entry): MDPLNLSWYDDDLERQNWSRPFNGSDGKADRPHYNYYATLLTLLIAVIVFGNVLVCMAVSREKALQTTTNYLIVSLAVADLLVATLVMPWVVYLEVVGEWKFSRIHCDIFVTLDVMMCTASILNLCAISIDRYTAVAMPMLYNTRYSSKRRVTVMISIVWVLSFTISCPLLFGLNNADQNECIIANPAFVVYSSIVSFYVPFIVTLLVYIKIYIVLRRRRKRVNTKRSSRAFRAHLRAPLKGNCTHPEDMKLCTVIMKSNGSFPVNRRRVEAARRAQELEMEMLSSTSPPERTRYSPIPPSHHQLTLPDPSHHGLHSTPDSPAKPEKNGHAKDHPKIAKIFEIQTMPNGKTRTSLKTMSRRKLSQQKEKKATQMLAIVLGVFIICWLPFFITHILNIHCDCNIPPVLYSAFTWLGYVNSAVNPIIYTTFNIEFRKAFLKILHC
Sequence of Histamine H1 receptor (Homo sapiens) (P35367 whole entry): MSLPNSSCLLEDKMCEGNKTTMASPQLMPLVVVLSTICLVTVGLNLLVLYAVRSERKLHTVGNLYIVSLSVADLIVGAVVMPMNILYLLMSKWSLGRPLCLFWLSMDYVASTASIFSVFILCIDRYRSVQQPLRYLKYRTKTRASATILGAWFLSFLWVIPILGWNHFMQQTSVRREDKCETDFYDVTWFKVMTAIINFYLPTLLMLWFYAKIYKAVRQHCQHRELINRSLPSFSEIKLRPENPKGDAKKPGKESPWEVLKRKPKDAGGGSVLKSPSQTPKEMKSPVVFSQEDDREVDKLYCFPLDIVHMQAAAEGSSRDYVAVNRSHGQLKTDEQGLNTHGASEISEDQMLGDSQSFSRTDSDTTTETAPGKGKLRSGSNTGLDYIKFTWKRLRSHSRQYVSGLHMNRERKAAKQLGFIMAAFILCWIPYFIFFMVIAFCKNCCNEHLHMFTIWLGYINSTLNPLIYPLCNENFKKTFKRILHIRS

On to `O=C1NC2(CCc3ccccc32)C(=O)N1CCCCN1CCN(c2cccc(Cl)c2)CC1` (configuration not stated), for which, on D(2) dopamine receptor, the Ki was 539 nM. Besides, the inhibition in [1] was found to be 103%; in assay [2], 97%.

`COc1ccccc1N1CCN(CCCCN2C(=O)NC3(CCc4ccccc43)C2=O)CC1` (configuration not stated) showed an inhibition constant (Ki) on D(2) dopamine receptor of 104 nM. Also, the inhibition in assay [1] worked out at 103%; in assay [2] it was 101%; in assay [4], 85%; in [6], 66%; in [7] it was 75%; in assay [10], 18%. The inhibition in assay [12] worked out at 28%; in [14] it was 95%; in assay [16], 69%. Also, the Activity in [3] was 20%; in assay [5] it was 20%; in assay [8] it was 37%; in assay [9], 1%; in [11], 6%; in assay [13] it was 2%. In addition, the Activity is 15% in [15] and -2% in [17].

In the case of `COc1ccccc1N1CCN(CCCCN2C(=O)NC3(CCCc4ccccc43)C2=O)CC1` (configuration not stated), at D(2) dopamine receptor, the Ki was determined as 59 nM. The inhibition in assay [1] was determined as 98%; in assay [2] it was 101%; in [4], 91%; in [6], 53%; in [7], 84%; in [10] it was 27%. Also, the values for the inhibition in assay [12], in assay [14] and in assay [16] were 43%, 94% and 79%, respectively. Besides, the Activity is 24% in assay [3]; 18% in [5]; 26% in [8]; 0% in [9]; 6% in assay [11]; 1% in assay [13]. In addition, the Activity was 20% in assay [15] and -2% in assay [17].

At D(2) dopamine receptor, `O=C1NC2(CCCc3ccccc32)C(=O)N1CCCCN1CCN(c2cccc(Cl)c2)CC1` (configuration not stated) gave a Ki of 1100 nM. Moreover, the inhibition in assay [1] and in assay [2] was 99% each time.

The values are drawn from ChEMBL document CHEMBL3588770, “Novel spirohydantoin derivative as a potent multireceptor-active antipsychotic and antidepressant agent” (Bioorg Med Chem, 2015).
